Experimental findings from ChEMBL document CHEMBL4422700, “Trichothecenes from a Soil-Derived Trichoderma brevicompactum” (J Nat Prod, 2019) are described below.

Test [1] deals with KB. The experiment in a line: Cytotoxicity against human KB cells assessed as reduction in cell viability by resazurin microplate assay. The class given is functional, cell-based. The gist of the method:
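KB cells tested by resazurin microplate assay. Ellipticine served as positive control.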
(Resazurin is reduced to fluorescent resorufin, in cell work by metabolically active cells.)

Test [2] deals with Vero. The experiment in a line: Cytotoxicity against African green monkey Vero cells assessed as reduction in cell viability by resazurin microplate assay. The class given is cell-based, Chlorocebus sabaeus. The gist of the method:
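Vero (African green monkey kidney fibroblast) cells, run in triplicate. Ellipticine served as positive control.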

Test [3] relates to Plasmodium falciparum. The test is described as follows: Antimalarial activity against multidrug-resistant Plasmodium falciparum K1 infected in erythrocytes assessed as reduction in [3H]-hypoxanthine incorporation incubated for 24 hrs before [3H]-hypoxanthine addition and measured after 24 hrs by microplate scintillation counting based microculture radioisotope technique. The class given is functional, organism-based. The method in brief: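 Ring-stage K1 culture in RPMI-1640 at 1.5% erythrocyte suspension and 1% parasitaemia, exposed to test solution at 37 °C under CO2 for 24 h. 3H-hypoxanthine (0.5 μCi per well) was then added and incubation continued 24 h. Incorporation was read by scintillation counting; % growth = CPM treated/CPM untreated × 100. Dihydroartemisinin served as standard.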

In test [4] the test system is Candida albicans. The experiment in a line: Antifungal activity against Candida albicans NCPF3153 by colorimetric broth microdilution method. The class given is functional. Background: Broth dilution looks for growth in wells or tubes with falling amounts of substance.
The test system of test [5] is Nannizzia gypsea. The experiment in a line: Antifungal activity against Microsporum gypseum by colorimetric broth microdilution method. The class given is functional.
In test [6] the test system is Cryptococcus neoformans. The experiment in a line: Antifungal activity against flucytosine-resistant, Cryptococcus neoformans ATCC 90113 by colorimetric broth microdilution method. The class given is functional.
[7] abbreviates: Plasmodium falciparum, K1, read-out: IC50.

Values after ≈ are worked out from the molar mass of the structure shown. Active and inactive are the calls of the source. The rule behind the calls is not given here.

By IC50 is commonly meant the concentration that inhibits the measured activity by half. As a reminder, the MIC is the lowest concentration found to suppress growth.

Consider `CC(=O)O[C@@H]1C[C@H]2O[C@@H]3C[C@H](CO)CC[C@]3(C)[C@]1(C)[C@]21CO1`, for which the half-maximal inhibitory concentration (IC50) in test [1] (kb) was 116 µM; in test [2] (vero), 45.9 µM; in test [3] it was “Not Active”. Further, the MIC result in test [4], in test [5] and in test [6] was “inactive” in each case.
With `CC1=C[C@H]2O[C@@H]3C[C@@H](O)[C@](C)([C@@]2(C)CC1)[C@]31CO1` [TRICHODERMOL], the 50% inhibitory concentration (IC50) in test [1] (kb) amounted to 16.1 µM; in test [2] (vero) it was 6.9 µM; in test [3] (read-out: IC50) it was 7.1 µM. In addition, the MIC entry in test [5] was “inactive”.
On to `CC(=O)O[C@@H]1C[C@H]2O[C@@H]3C=C(C)CC[C@]3(C)[C@]1(C)[C@]21CO1`, for which the IC50 in test [1] (kb) was found to be 2.4 µM; in test [2] (vero) it was 0.4 µM; in test [3] (read-out: IC50), 0.1 µM.
As for `C[C@H]1C(O)O[C@@H]2O[C@@]3(C)CC[C@H]4[C@H](C)CCC1C24OO3` (some centres not stated), in test [3] (setting [7]), the IC50 amounted to 0.0022 µM.
Regarding `CC(=O)O[C@@H]1C[C@H]2O[C@@H]3C=C(CO)CC[C@]3(C)[C@]1(C)[C@]21CO1`, the results for the IC50 in test [1] (kb), in test [2] (vero) and in test [3] (read-out: IC50) were 20.6 µM, 7.8 µM and 8.8 µM, respectively. The MIC result in test [5] is “inactive”.
Take `Cc1c2ccncc2c(C)c2c1[nH]c1ccccc12` [ELLIPTECINE]: the IC50 in test [2] (Chlorocebus sabaeus, Vero) amounted to 4.1 µM.
For `CC(=O)O[C@@H]1C[C@H]2O[C@@H]3C=C(C=O)CC[C@]3(C)[C@]1(C)[C@]21CO1`, the IC50 in test [1] (kb) is 3.7 µM; in test [2] (vero), 9.9 µM; in test [3] (read-out: IC50), 9.6 µM. Besides, in test [5], the MIC entry is “inactive”.
As to `C[C@@H]1[C@H](O)[C@@H](C)/C=C/C=C/C=C/C=C/C=C/C=C/C=C/[C@H](O[C@@H]2O[C@H](C)[C@@H](O)[C@H](N)[C@@H]2O)C[C@@H]2O[C@](O)(C[C@@H](O)C[C@@H](O)[C@H](O)CC[C@@H](O)C[C@@H](O)CC(=O)O[C@H]1C)C[C@H](O)[C@H]2C(=O)O` [AMPHOTERICIN B], the MIC was found to be 0.5 µg/mL (≈ 0.541 µM) in test [4] and 0.25 µg/mL (≈ 0.271 µM) in test [6].
Consider `CC1=C[C@]23O[C@@H]4C[C@@H](O)[C@](C)([C@@]2(C)CC1)[C@]4(CO)O3`, for which the IC50 in test [1] (Homo sapiens, KB) turned out to be 44.7 µM; in test [2] (Chlorocebus sabaeus, Vero) it was 15.3 µM; in test [3] (setting [7]), 7.4 µM. In addition, the MIC in test [4] and in test [6] was 16 µg/mL (≈ 60.1 µM) each time. In addition, in test [5], the MIC result is “inactive”.
On to `Clc1ccc(COC(Cn2ccnc2)c2ccc(Cl)cc2Cl)c(Cl)c1` (configuration not stated) [MICONAZOLE], for which, in test [5], the lowest concentration to inhibit growth (MIC) was 1 µg/mL (≈ 2.4 µM).
